# Reference: ChEMBL document CHEMBL1177718, “Phosphoramidate ProTides of 2'-C-methylguanosine as highly potent inhibitors of hepatitis C virus. Study of their in vitro and in vivo properties” (J Med Chem, 2010)
# What was measured:
# [1] = test system: Hepatitis C virus; assay: Antiviral activity against HCV1b infected in human HuH7 cells assessed as inhibition of viral replication after 48 hrs by luciferase reporter gene assay; format: functional, organism-based, Hepacivirus hominis; details: genotype 1b, Huh-7, 48 h
# How it was run: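 Huh7 cells carrying genotype 1b bicistronic subgenomic replicon, seeded 2 × 10⁴/well without G-418; compounds added 18-24 h later, 48 h exposure; 3× or 4× serial dilutions over 0.0001-10 μM in triplicate/quadruplicate; Renilla luciferase read-out versus untreated cells; EC₅₀ by four-parameter sigmoidal nonlinear regression; at least three independent assays.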
# [2] = Metabolic stability in cynomolgus monkey intestine S9 fraction assessed as compound remaining at 10 uM after 60 mins by HPLC analysis in absence of NADP; format: ADME, tissue-based, Macaca fascicularis; details: read-out: Stability
# How it was run: (§1)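 Liver or intestinal S9 at final 1 mg/mL in 50 mM potassium phosphate, with or without NADPH-regenerating system (1.3 mM NADP, 3.3 mM glucose-6-phosphate, 0.4 U/mL G6PDH, 3.3 mM MgCl₂); 10 min preincubation at 37 °C; compound at final 10 μM; samples at start and 60 min quenched in cold acetonitrile, centrifuged, HPLC; % parent remaining.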
# [3] = Metabolic stability in mouse plasma assessed as compound remaining at 1 ug/ml after 30 mins; format: ADME, cell-free; details: read-out: Stability
# [4] = Metabolic stability in human intestine S9 fraction assessed as compound remaining at 10 uM after 60 mins by HPLC analysis in absence of NADP; format: ADME, tissue-based; details: read-out: Stability; how it was run: as §1
# [5] = Metabolic stability in rat intestine S9 fraction assessed as compound remaining at 10 uM after 60 mins by HPLC analysis in presence of NADP; format: ADME, tissue-based; details: read-out: Stability
# How it was run: (§2)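 Rat liver or intestinal S9 at 1 mg/mL final in 50 mM potassium phosphate, with or without NADPH-regenerating system (final 1.3 mM NADP, 3.3 mM glucose-6-phosphate, 0.4 U/mL G6P dehydrogenase, 3.3 mM MgCl2). Preincubated 10 min at 37 °C with shaking, started with compound at 10 μM final. Samples taken at 0 and 60 min, quenched in cold acetonitrile, centrifuged, and parent disappearance measured by HPLC.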
# [6] = Metabolic stability in dog intestine S9 fraction assessed as compound remaining at 10 uM after 60 mins by HPLC analysis in absence of NADP; format: ADME, tissue-based, Canis lupus familiaris; details: read-out: Stability; how it was run: as §1
# [7] = Metabolic stability in dog liver S9 fraction assessed as compound remaining at 10 uM after 60 mins by HPLC analysis in absence of NADP; format: ADME, subcellular, Canis lupus familiaris; details: read-out: Stability; how it was run: as §1
# [8] = Metabolic stability in cynomolgus monkey intestine S9 fraction assessed as compound remaining at 10 uM after 60 mins by HPLC analysis in presence of NADP; format: ADME, tissue-based, Macaca fascicularis; details: read-out: Stability; how it was run: as §1
# [9] = Metabolic stability in human liver S9 fraction assessed as compound remaining at 10 uM after 60 mins by HPLC analysis in presence of NADP; format: ADME, subcellular; details: read-out: Stability; how it was run: as §1
# [10] = Metabolic stability in cynomolgus monkey liver S9 fraction assessed as compound remaining at 10 uM after 60 mins by HPLC analysis in absence of NADP; format: ADME, subcellular, Macaca fascicularis; details: read-out: Stability; how it was run: as §1
# [11] = Metabolic stability in rat liver S9 fraction assessed as compound remaining at 10 uM after 60 mins by HPLC analysis in presence of NADP; format: ADME, subcellular; details: read-out: Stability; how it was run: as §2
# [12] = Metabolic stability in dog intestine S9 fraction assessed as compound remaining at 10 uM after 60 mins by HPLC analysis in presence of NADP; format: ADME, tissue-based, Canis lupus familiaris; details: read-out: Stability; how it was run: as §1
# [13] = Cytotoxicity against human HuH7 cells after 72 hrs by celltiter-glo assay; format: cell-based, Huh-7
# How it was run: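 Replicon 1b Huh7 cells seeded 2 × 10⁴/well; after 24 h, 11 serial 2× dilutions from 100 μM (three repeats each) with no-compound control; 72 h at 37 °C, CO₂, log-phase growth; viability by CellTiter-Glo luminescence; CC₅₀ = concentration giving 50% signal.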
# [14] = Metabolic stability in cynomolgus monkey liver S9 fraction assessed as compound remaining at 10 uM after 60 mins by HPLC analysis in presence of NADP; format: ADME, subcellular, Macaca fascicularis; details: read-out: Stability; how it was run: as §1
# [15] = Metabolic stability in dog liver S9 fraction assessed as compound remaining at 10 uM after 60 mins by HPLC analysis in presence of NADP; format: ADME, subcellular, Canis lupus familiaris; details: read-out: Stability; how it was run: as §1
# [16] = Metabolic stability in human intestine S9 fraction assessed as compound remaining at 10 uM after 60 mins by HPLC analysis in presence of NADP; format: ADME, tissue-based; details: read-out: Stability; how it was run: as §1
# [17] = Metabolic stability in rat intestine S9 fraction assessed as compound remaining at 10 uM after 60 mins by HPLC analysis in absence of NADP; format: ADME, tissue-based; details: read-out: Stability; how it was run: as §2
# [18] = Metabolic stability in rat liver S9 fraction assessed as compound remaining at 10 uM after 60 mins by HPLC analysis in absence of NADP; format: ADME, subcellular; details: read-out: Stability; how it was run: as §2
# [19] = Metabolic stability in human liver S9 fraction assessed as compound remaining at 10 uM after 60 mins by HPLC analysis in absence of NADP; format: ADME, subcellular; details: read-out: Stability; how it was run: as §1
# [20] = test system: Liver; assay: AUC (0 to 6 hrs) in ICR mouse liver at 50 mg/kg, po by LC-MS/MS analysis; format: ADME, organism-based; design: time < 6 hr, dose 50 mg/kg, route oral; details: in vivo
# [21] = Cmax in ICR mouse plasma at 50 mg/kg, po by LC-MS/MS analysis; format: ADME, organism-based; design: dose 50 mg/kg, route oral
# [22] = test system: Plasma; assay: Dose normalized AUC in ICR mouse plasma at 50 mg/kg, po by LC-MS/MS analysis; format: ADME, organism-based; design: dose 50 mg/kg, route oral; details: in vivo
# [23] = test system: Liver; assay: Dose normalized AUC in ICR mouse liver at 50 mg/kg, po by LC-MS/MS analysis; format: ADME, organism-based; design: dose 50 mg/kg, route oral; details: in vivo
# [24] = Metabolic stability in cynomolgus monkey intestine S9 fraction assessed as compound remaining at 10 uM after 30 mins by HPLC analysis in presence of NADP; format: ADME, tissue-based, Macaca fascicularis; details: read-out: Stability
# [25] = Metabolic stability in cynomolgus monkey liver S9 fraction assessed as compound remaining at 10 uM after 30 mins by HPLC analysis in presence of NADP; format: ADME, subcellular, Macaca fascicularis; details: read-out: Stability
# [26] = Metabolic stability in cynomolgus monkey liver S9 fraction assessed as compound remaining at 10 uM after 30 mins by HPLC analysis in absence of NADP; format: ADME, subcellular, Macaca fascicularis; details: read-out: Stability
# [27] = Metabolic stability in cynomolgus monkey intestine S9 fraction assessed as compound remaining at 10 uM after 30 mins by HPLC analysis in absence of NADP; format: ADME, tissue-based, Macaca fascicularis; details: read-out: Stability
# [28] = Metabolic stability in mouse plasma assessed as compound remaining at 1 ug/ml after 4 hrs; format: ADME, cell-free; details: read-out: Stability
SMILES,EC50 [1] [nM],"remaining at 1 h, 10 µM [2] [%]","remaining at 0.5 h, 1 ug/ml [3] [%]","remaining at 1 h, 10 µM [4] [%]","remaining at 1 h, 10 µM [5] [%]","remaining at 1 h, 10 µM [6] [%]","remaining at 1 h, 10 µM [7] [%]","remaining at 1 h, 10 µM [8] [%]","remaining at 1 h, 10 µM [9] [%]","remaining at 1 h, 10 µM [10] [%]","remaining at 1 h, 10 µM [11] [%]","remaining at 1 h, 10 µM [12] [%]",CC50 at 72 h [13] [nM],"remaining at 1 h, 10 µM [14] [%]","remaining at 1 h, 10 µM [15] [%]","remaining at 1 h, 10 µM [16] [%]","remaining at 1 h, 10 µM [17] [%]","remaining at 1 h, 10 µM [18] [%]","remaining at 1 h, 10 µM [19] [%]",AUC [20] [ng·h/g],further results
CC(C)OC(=O)[C@H](C)NP(=O)(OC[C@H]1O[C@@H](n2cnc3c(=O)[nH]c(N)nc32)[C@](C)(O)[C@@H]1O)Oc1cccc2ccccc12 (some centres not stated),170,87,14,85,77,68,91,48,27,86,25,66,> 100000,0,81,65,76,28,41,–,–
C[C@H](NP(=O)(OC[C@H]1O[C@@H](n2cnc3c(=O)[nH]c(N)nc32)[C@](C)(O)[C@@H]1O)Oc1cccc2ccccc12)C(=O)OCC(C)(C)C (some centres not stated),57,68,0.3,49,57,56,87,20,7,88,5,42,> 100000,16,49,28,86,31,59,1584,Cmax [21]: 262 ng/mL; AUC [22]: 38 ng·h/mL; AUC [23]: 32 ng·h/g
C[C@H](NP(=O)(OC[C@H]1O[C@@H](n2cnc3c(=O)[nH]c(N)nc32)[C@](C)(O)[C@@H]1O)Oc1ccc2ccccc2c1)C(=O)OCc1ccccc1 (some centres not stated),170,–,0.7,23,–,27,28,–,14,–,–,23,> 50000,–,33,24,–,–,29,–,–
CC(C)[C@H](NP(=O)(OC[C@H]1O[C@@H](n2cnc3c(=O)[nH]c(N)nc32)[C@](C)(O)[C@@H]1O)Oc1cccc2ccccc12)C(=O)OCc1ccccc1 (some centres not stated),760,–,89,70,65,72,75,–,0,–,8,56,> 100000,–,56,24,81,62,78,1940,"remaining at 0.5 h, 10 µM [24]: 25%; remaining at 0.5 h, 10 µM [25]: 0%; Cmax [21]: 504 ng/mL; AUC [22]: 40 ng·h/mL; remaining at 0.5 h, 10 µM [26]: 77%; remaining at 0.5 h, 10 µM [27]: 77%; AUC [23]: 97 ng·h/g; remaining at 4 h, 1 ug/ml [28]: 66%"
